Source: PubChem BioAssay (several laboratories)
M1 ag – agonists of M1 muscarinic receptor | CHO-M1 cells, Fluo-4 calcium fluorescence, agonist mode; active compounds read high | B-score at 10 µM | 64,000 tested, 3% active;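 active = fluorescence rise, raw or as B-score row- and column-corrected plate score, outside the 99.7% band of its plate's samples, either direction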
D1 mod – allosteric modulators of human D1 dopamine receptor | P21728 | HEK293 D1, CRE-luciferase, dopamine EC30 potentiation; actives deviate in either direction | B-score at 10 µM | 58,000 tested, 5.9% active | AID 641;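 active = luminescence count or its row- and column-corrected plate score outside the 99.7% band of the plate's sample wells, on either side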
Target sequence (P21728 whole entry, looked up): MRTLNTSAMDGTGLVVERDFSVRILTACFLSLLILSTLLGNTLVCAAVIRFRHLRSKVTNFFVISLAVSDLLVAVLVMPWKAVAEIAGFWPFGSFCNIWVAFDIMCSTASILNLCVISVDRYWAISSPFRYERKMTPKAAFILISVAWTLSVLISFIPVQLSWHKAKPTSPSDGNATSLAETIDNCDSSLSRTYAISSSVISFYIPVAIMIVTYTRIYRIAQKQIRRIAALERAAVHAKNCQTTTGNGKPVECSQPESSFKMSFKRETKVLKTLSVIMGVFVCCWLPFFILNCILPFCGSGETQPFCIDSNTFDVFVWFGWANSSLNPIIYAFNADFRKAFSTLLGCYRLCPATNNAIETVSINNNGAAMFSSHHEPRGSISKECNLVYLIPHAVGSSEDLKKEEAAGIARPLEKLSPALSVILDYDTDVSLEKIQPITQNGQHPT
DAT uptake mod – human DAT dopamine uptake with cocaine, either direction; Q01959; LLC-PK1 hDAT cells, [14C]-dopamine uptake with cocaine IC80; actives deviate in either direction; B-score at 10 µM; 110,000 tested, 1.3% active;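 active = Z score or B-score, a plate-position-corrected score, falls beyond the plate's 99.7% confidence bounds, in either direction; inactive = both scores lie inside the 99.7% bounds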;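 also: scored against the spread of the other compound wells on the same plate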
M1 antagonist – antagonists of rat M1 muscarinic receptor; AID 628; B-score at 10 µM; CHO-M1 cells, Fluo-4 calcium, ACh EC80 antagonist mode; active compounds read low; P08482; 64,000 tested, 3.4% active;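 active = calcium fluorescence response, raw or row-and-column corrected B-score, differing from the plate sample mean either way at a set confidence level, mostly lower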
HEK293 NFkB inh – lowers PMA/ionomycin-induced NF-kB signal in HEK293 cells. HEK-293 NF-kB luciferase reporter, luminescence. inhibition, % at 3 µM. 62,000 tested, 0.21% active. AID 465;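 active = inhibition above the mean of all tested compounds plus 3 SD, cut at about 40% in these data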;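 also: 0% = stimulated DMSO wells and 100% = 10 µM reference inhibitor 5653914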
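Timing: 1 h pretreatment, 16 h stimulation, 37 °C; system: HEK-293 cells with stable firefly luciferase reporter driven by four HIV NF-kB elements; doses: 3 µM once, 0.30% DMSO; measured by: luciferase luminescence; control set: DMSO and 10 µM reference inhibitor; repeats: single test; reagent: PMA plus ionomycin mix as NF-kB-activating stimulus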
Jurkat viability – reduces viability or proliferation of Jurkat cells; inhibition, % at 4 µM; 56,000 tested, 1.2% active; AID 463; Jurkat E6.1 viability, ATP luminescence, 48 h;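 active = inhibition above the mean inhibition of all tested compounds plus 3 SD, cut at about 28% in these data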
M1 agonist conf – rat M1 muscarinic agonism, confirmation; shares compounds with M1 ag; fluorescence change (max-min) at 10 µM; 1,700 tested, 19% active; CHO-M1 cells, Fluo-4 calcium fluorescence, agonist mode; actives lie on both sides;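 active = fluorescence change differs from the solvent-only DMSO control mean at a set confidence level in both duplicate runs; inconclusive = differs from solvent-only control mean in just one of two runs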;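 also: an EC20 dose of acetylcholine follows compound addition during the same imaging run; raw fluorescence intensity difference in instrument units with no normalization to controls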
M4 ag counter – counter-screen for M1 agonists: activity at rat M4 receptor; CHO M4/Gqi5 cells, Fluo-4 calcium fluorescence, agonist mode; actives lie on both sides; shares compounds with M1 ag; fluorescence change (max-min) at 10 µM; 1,700 tested, 9% active; AID 1741;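 active = fluorescence change differing from the plate's solvent-only control wells at 99.7% confidence in both duplicates, whether higher or lower; inconclusive = differs from solvent controls in only one of two duplicates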
* marks the source's active call; other numbers are inactive results; ? = inconclusive; / = no result shown. Most compounds without a hit are left out; they make up all but 7.6% or so of the library.

SMILES | M1 ag | D1 mod | DAT uptake mod | M1 antagonist | HEK293 NFkB inh | Jurkat viability | M1 agonist conf | M4 ag counter
COc1ccccc1CNC(=O)C1CCN(Cc2nc(-c3ccc(Cl)cc3)oc2C)CC1 | -0.816 | 2.74 | / | -0.382 | 5.3 | 1.2 | / | /
Cn1nc(CC(=O)Nc2ccc3c(c2)CCC3)c2ccccc2c1=O | 11.1* | -1.27 | -1.09 | -1.99 | 35.6 | 23.9 | 32.6 | 19.5
Cc1ccc(OC(C)c2nnc(N)s2)cc1Cl (stereo not drawn) | 2.46* | -1.31 | 0.368 | -0.0924 | 15.4 | 8.8 | -19.5* | -58.4
COc1ccc(CCN(Cc2cccs2)S(=O)(=O)c2ccc(-n3cnnn3)cc2)cc1OC | 4.5* | 1.47 | 0.467 | -0.323 | 17.8 | 6.9 | ? | -66.4*
O=C(CCCN1CCOCC1)c1ccc2c(c1)OCCO2 | -0.0658 | -1.4 | 0.296 | -1.66 | -17.8 | 6.3 | / | /
O=C(NCCc1c[nH]c2ccccc12)c1cnc2sccn2c1=O | 3.24* | -0.424 | -0.229 | 1.14 | -33.1 | 1.4 | -14.2 | ?
CCOC(=O)Cc1csc(NC(=O)CSc2ncnc3c2cnn3-c2ccccc2Cl)n1 | 10.7* | -2.25 | 1.04 | -1.17 | 2.6 | 9.7 | 2.92 | 8.34
COCCN1C(=O)C(=O)/C(=C(/O)c2ccc(OCC(C)C)cc2)C1c1cccnc1 (stereo not drawn) | 0.266 | -0.241 | / | -0.282 | 12.6 | -2.9 | / | /
O=C(Nc1ccc(N2CCOCC2)cc1)Nc1ccc2nc(-c3ccco3)c(-c3ccco3)nc2c1 | 2.81* | 2.66 | 2.17 | -1.26 | -20.8 | 83.4* | -1.57 | -19.4
CCCCc1cc(=O)oc2cc(OS(C)(=O)=O)ccc12 | / | / | 0.429 | / | / | / | / | /
CCOC(=O)N1CCC(NCCNC(=O)c2cccs2)CC1 | 27.6* | 0.405 | -0.248 | -2.6* | 8.1 | / | 256* | ?
CC(C)CN1C(=O)c2ccc(C(=O)Nc3ccncc3)cc2C1=O | 5.18* | -1.83 | -0.694 | -1.15 | 1.2 | 10.4 | -17.3 | -61.2
CC(C)Oc1ccc(/C=N/NC(=O)C2CCCN2S(=O)(=O)c2ccc(Cl)cc2)cc1 (stereo not drawn) | / | / | 0.642 | / | / | / | / | /
N#Cc1nc(COc2ccccc2)oc1N1CCN(c2cccc(Cl)c2)CC1 | 4.11* | 0.479 | 0.808 | -0.00794 | -13.5 | -0.1 | 122* | ?
Cc1cccc(OCCSc2nc3c([nH]2)c(=N)ncn3Cc2ccccc2)c1 | / | / | 0.00117 | / | / | / | / | /
COc1cccc(C2C=C(c3ccc(OC)cc3OC)Nc3nnnn32)c1 (stereo not drawn) | 3.26* | 0.116 | 0.825 | 0.62 | -0.6 | 40.7* | 36.8 | 8.36
COc1ccc(Cc2nc(-c3ccc(-n4cccc4)cc3)no2)cc1 | -1.11 | 0.227 | -1.11 | -1.11 | 6.5 | -9.5 | / | /
CCOC(=O)N1CCN(C(=O)c2cc(-c3ccc(OCC)cc3)nc3ccccc23)CC1 | 8.66* | -2.12 | 0.00142 | -0.388 | 23.5 | 86.7* | ? | -37.4
Cc1ccc(-n2c(=O)c3c4c(sc3n3c(C)nnc23)COC(C(C)C)C4)cc1 (stereo not drawn) | 1.24 | / | 1.12 | -0.355 | / | / | / | /
COc1ccc(C2=NO[C@@H]3C(=O)N(C4CCCCC4)C(=O)[C@H]23)cc1OC | 18.4* | 0.0195 | 0.418 | 0.041 | 2.7 | -3.9 | -10.1 | -28.4
CCOC(=O)COn1c(=O)c(-c2ccc(OC)c(OC)c2)[n+]([O-])c2ccccc21 | -0.0613 | / | 0.486 | -1.25 | / | / | / | /
CCOC(=O)C(CC)n1cnc2c(cnn2-c2ccc(Cl)cc2)c1=O (stereo not drawn) | 55.1* | / | -0.86 | -6.19* | -2.1 | -2.1 | 2.87 | -21.3
CCN(c1cccc(C)c1)S(=O)(=O)c1ccc2[nH]c(=O)c(=O)[nH]c2c1 | 0.408 | -1.17 | 0.568 | 0.635 | 7.3 | 5.7 | / | /
COc1cccc(-c2cc(C(=O)NCCCn3ccnc3)no2)c1 | / | / | -0.0785 | / | / | / | / | /
CN1CCC(NC(=O)c2cccs2)CC1 | 6.57* | -1.43 | -0.317 | -0.054 | 11.6 | 7.0 | -17 | ?
Cc1cc(-c2ccccc2)nc2cc(C(=O)NCCCn3ccnc3)nn12 | 0.624 | 0.481 | 0.327 | -0.895 | 15.3 | / | / | /
O=C(O)c1nn(-c2ccccc2)nc1-c1nn(-c2ccccc2)nc1C(=O)O | 1.06 | 0.198 | -1.12 | 0.176 | 20.7 | 3.2 | / | /
